For the experiment, the target named is Hemagglutinin (Influenza A virus (strain A/X-31 H3N2)) (UniProt P03438). In words: Inhibition of influenza A, strain X-31, induced hemagglutinination of chicken erythrocytes. In kind it is functional. To be noted: Influenza A virus (A/X-31(H3N2)). The method, boiled down: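 Binding affinities come from hemagglutination inhibition with adult chicken red blood cells. Each is reported as a relative affinity against methyl α-sialoside (Neu5Acα2Me), whose affinity is set at 1.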
Sequence of Hemagglutinin (Influenza A virus (strain A/X-31 H3N2)) (P03438 whole entry): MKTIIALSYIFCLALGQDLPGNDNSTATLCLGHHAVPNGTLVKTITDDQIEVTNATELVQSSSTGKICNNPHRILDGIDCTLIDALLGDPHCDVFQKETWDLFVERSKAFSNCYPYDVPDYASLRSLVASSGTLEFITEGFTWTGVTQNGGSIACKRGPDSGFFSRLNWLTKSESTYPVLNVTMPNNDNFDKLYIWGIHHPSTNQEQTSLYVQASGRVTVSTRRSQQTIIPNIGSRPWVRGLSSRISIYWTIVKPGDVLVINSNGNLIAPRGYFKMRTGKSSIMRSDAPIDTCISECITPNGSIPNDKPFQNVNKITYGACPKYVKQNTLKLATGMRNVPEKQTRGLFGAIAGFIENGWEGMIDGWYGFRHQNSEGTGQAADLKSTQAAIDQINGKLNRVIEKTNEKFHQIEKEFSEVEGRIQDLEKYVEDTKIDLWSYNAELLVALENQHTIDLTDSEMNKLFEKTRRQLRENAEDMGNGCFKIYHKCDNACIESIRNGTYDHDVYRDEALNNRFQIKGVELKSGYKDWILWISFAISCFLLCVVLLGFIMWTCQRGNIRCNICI
Take `CC(=O)NC1C(O)CC(OCCCCC(=O)NCc2cc3ccccc3c3ccccc23)(C(=O)O)OC1[C@H](O)[C@H](O)CO` (some centres undefined): the Relative affinity came out at 32.
The same measure for `CC(=O)NC1C(O)CC(OCCCCCCC(=O)NCc2ccccc2)(C(=O)O)OC1[C@H](O)[C@H](O)CO` (some centres undefined): 16.
The same measure for `CC(=O)NC1C(O)CC(OCCCCCCCCC(=O)NCc2cccc3ccccc23)(C(=O)O)OC1[C@H](O)[C@H](O)CO` (some centres undefined): 16.
In the case of `CC(=O)NC1C(O)CC(OCCCCCCC(=O)NCc2cccc3ccccc23)(C(=O)O)OC1[C@H](O)[C@H](O)CO` (some centres undefined) it was 64.
With `CC(=O)NC1C(O)CC(OCCCCC(=O)NCCNC(=O)OCc2ccccc2)(C(=O)O)OC1[C@H](O)[C@H](O)CO` (some centres undefined), the Relative affinity amounted to 4.
`CNC(=O)CCCCOC1(C(=O)O)CC(O)C(NC(C)=O)C([C@H](O)[C@H](O)CO)O1` (some centres undefined) yielded a Relative affinity of 1.
Take `CC(=O)NC1C(O)CC(OCCCCC(=O)NCc2ccccc2)(C(=O)O)OC1[C@H](O)[C@H](O)CO` (some centres undefined): the Relative affinity amounted to 8.
In the case of `CC(=O)NC1C(O)CC(OCCCCC(=O)NCc2ccc3ncccc3c2)(C(=O)O)OC1[C@H](O)[C@H](O)CO` (some centres undefined) it was 8.
For `CC(=O)NC1C(O)CC(OCCC(=O)NCc2cccc3ccccc23)(C(=O)O)OC1[C@H](O)[C@H](O)CO` (some centres undefined), the Relative affinity turned out to be 8.
In the case of `CC(=O)NC1C(O)CC(OCCCCCCC(=O)NCc2cc3ccccc3c3ccccc23)(C(=O)O)OC1[C@H](O)[C@H](O)CO` (some centres undefined) it was 64; in that of `CC(=O)NC1C(O)CC(OCCCCC(=O)NCc2cccc(C(=O)O)c2)(C(=O)O)OC1[C@H](O)[C@H](O)CO` (some centres undefined), 16.
`CC(=O)NC1C(O)CC(OCCCCCCCCC(=O)NCc2ccccc2)(C(=O)O)OC1[C@H](O)[C@H](O)CO` (some centres undefined): the Relative affinity is under 8.
The same measure for `CC(=O)NC1C(O)CC(OCCCCC(=O)NCc2cccc3ccccc23)(C(=O)O)OC1[C@H](O)[C@H](O)CO` (some centres undefined): 32; for `CC(=O)NC1C(O)CC(OCCCCC(=O)NNS(=O)(=O)c2cccc3c(N(C)C)cccc23)(C(=O)O)OC1[C@H](O)[C@H](O)CO` (some centres undefined): 4.
